Assay results reported in ChEMBL document CHEMBL3808335, “Discovery of KLS-13019, a Cannabidiol-Derived Neuroprotective Agent, with Improved Potency, Safety, and Permeability” (ACS Med Chem Lett, 2016).
Values after ≈ are worked out from the molar mass of the structure shown.

Legend:
[1] = Neuroprotective activity in rat hippocampal neurons assessed as protection against ethanol induced cell death by measuring neuronal viability after 5 hrs by carboxyfluorescein diacetate dye based fluorimetric analysis; assay type: functional, Hippocampal neurone
Outline: (§1)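 Ethanol (30 mM) used as toxin. Viability read by CFDA fluorescence, cell death by propidium iodide. Full efficacy defined as the fluorescence of neurons without toxin.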

[2] = Neuroprotective activity in rat hippocampal neurons assessed as protection against ethanol induced cell death after 5 hrs by propidium iodide staining based fluorimetric analysis; assay type: functional, Hippocampal neurone; outline: as §1
[3] = Neuroprotective activity in rat hippocampal neurons assessed as protection against ammonium acetate induced cell death by measuring neuronal viability after 5 hrs by carboxyfluorescein diacetate dye based fluorimetric analysis; assay type: functional, Hippocampal neurone
Outline: (§2)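 Ammonium acetate (300 μM) used as toxin. Viability read by CFDA fluorescence, cell death by propidium iodide. Full efficacy defined as the fluorescence of neurons without toxin.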

[4] = Neuroprotective activity in rat hippocampal neurons assessed as protection against ammonium acetate induced cell death after 5 hrs by propidium iodide staining based fluorimetric analysis; assay type: functional, Hippocampal neurone; outline: as §2
[5] = Toxicity in rat hippocampal neurons assessed as neuronal viability after 5 hrs by carboxyfluorescein diacetate dye based fluorimetric analysis; parameters: species or system Hippocampal neurone; settings: read-out: TC50
Cannabinoid receptor 1 [6] = target: T1, Cannabinoid receptor 1 (Homo sapiens, UniProt P21554); experiment: Displacement of [3H]CP 55940 from human recombinant CB1 receptor expressed in CHO cell membranes at 10 uM after 120 mins by scintillation counting analysis
[7] = target: Cannabinoid receptor 2 (Homo sapiens) (UniProt P34972); experiment: Displacement of [3H]WIN 55212-2 from human recombinant CB2 receptor expressed in CHO cell membranes at 10 uM after 120 mins by scintillation counting analysis
[8] = Kinetic aqueous solubility of the compound at pH 7.4
[9] = Apparent permeability from apical to basolateral side in human Caco cells; settings: Caco-2
[10] = Efflux ratio of permeability from basolateral to apical over apical to basolateral side in human Caco cells; settings: Caco-2
MDR1 [11] = experiment: Apparent permeability from apical to basolateral side in MDCK cells expressing MDR1; settings: dog
MDR1 [12] = experiment: Efflux ratio of permeability from basolateral to apical over apical to basolateral side in MDCK cells expressing MDR1; settings: dog
in vitro = settings: rat, rat hippocampal neurons
Cannabinoid receptor 1 [13] = target: T1, Cannabinoid receptor 1; experiment: Displacement of [3H]CP 55940 from human CB1 receptor after 1 hr by liquid scintillation spectrometry
[14] = Rattus norvegicus, Hippocampal neurone, 5 h, read-out: EC50

Chain of Cannabinoid receptor 2 (Homo sapiens) (P34972 whole entry): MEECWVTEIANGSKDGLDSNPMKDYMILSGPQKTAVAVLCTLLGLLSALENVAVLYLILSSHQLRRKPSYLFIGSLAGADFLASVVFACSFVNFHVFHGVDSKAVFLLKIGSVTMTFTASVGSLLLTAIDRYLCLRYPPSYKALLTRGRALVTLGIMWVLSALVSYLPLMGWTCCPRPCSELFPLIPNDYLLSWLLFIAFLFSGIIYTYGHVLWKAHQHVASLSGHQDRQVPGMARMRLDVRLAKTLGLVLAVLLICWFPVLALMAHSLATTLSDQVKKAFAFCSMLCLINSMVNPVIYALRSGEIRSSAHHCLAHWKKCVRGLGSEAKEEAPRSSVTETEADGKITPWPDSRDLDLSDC
T1 sequence (P21554 whole entry): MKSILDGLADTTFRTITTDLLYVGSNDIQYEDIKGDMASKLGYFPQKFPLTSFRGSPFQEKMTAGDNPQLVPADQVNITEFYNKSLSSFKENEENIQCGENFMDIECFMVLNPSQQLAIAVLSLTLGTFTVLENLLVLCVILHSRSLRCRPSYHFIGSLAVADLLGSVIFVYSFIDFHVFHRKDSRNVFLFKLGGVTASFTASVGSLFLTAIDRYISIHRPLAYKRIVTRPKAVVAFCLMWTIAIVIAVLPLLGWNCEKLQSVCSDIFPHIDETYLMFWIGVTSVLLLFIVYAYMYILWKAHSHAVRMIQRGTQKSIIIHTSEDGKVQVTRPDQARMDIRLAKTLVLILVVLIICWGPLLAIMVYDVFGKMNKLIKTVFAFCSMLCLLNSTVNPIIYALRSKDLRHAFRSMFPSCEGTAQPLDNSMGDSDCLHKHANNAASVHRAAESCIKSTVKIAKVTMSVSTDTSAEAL

| SMILES | EC50 [1, 14] | EC50 [2, 14] | EC50 [3, 14] | EC50 [4, 14] | other results |
| --- | --- | --- | --- | --- | --- |
| C=C(C)[C@@H]1CCC(C)=C[C@H]1c1c(O)cc(CCn2nccn2)cc1O | > 100 µM | > 100 µM | > 100 µM | > 100 µM |  |
| C=C(C)[C@@H]1CCC(C)=C[C@H]1c1c(O)cc(CC2CN(C(C)=O)C2)cc1O | 0.08 µM | 0.05 µM | 0.04 µM | 0.04 µM | CC50 at 5 h [5]: 300 µM; inhibition (Cannabinoid receptor 1 [6]): 13%; inhibition [7]: 56%; solubility kinetic [8]: 87 µM (≈ 30.9 µg/mL); Papp A→B [9]: 49 ×10⁻⁶ cm/s; efflux ratio [10]: 0.53; Papp A→B (MDR1 [11]): 35 ×10⁻⁶ cm/s; efflux ratio (MDR1 [12]): 1.02; selectivity ratio at 5 h (in vitro): 7500 |
| C=C(C)[C@@H]1CCC(C)=C[C@H]1c1c(O)cc(CC2CN(C)C2)cc1O |  |  |  |  | EC50 ([1]; hippocampal neurone): ND(toxic); EC50 ([2]; hippocampal neurone): ND(toxic); EC50 ([3]; hippocampal neurone): ND(toxic); EC50 ([4]; hippocampal neurone): ND(toxic) |
| C=C(C)[C@@H]1CCC(C)=C[C@H]1c1c(O)cc(CC2COC2)cc1O | 18 µM | 10 µM | 35 µM | 20 µM |  |
| C=C(C)[C@@H]1CCC(C)=C[C@H]1c1c(O)cc(CCNC(C)=O)cc1O | 30 µM | 17 µM | > 100 µM | > 100 µM |  |
| C=C(C)[C@@H]1CCC(C)=C[C@H]1c1c(O)cc(CCn2ccnn2)cc1O | 5 µM | 2 µM | 3 µM | 1 µM | CC50 at 5 h [5]: > 100 µM; inhibition (Cannabinoid receptor 1 [6]): 6%; inhibition [7]: 1% |
| C=C(C)[C@@H]1CCC(C)=C[C@H]1c1c(O)cc(CC2CN(C(=O)OCC)C2)cc1O | 0.03 µM | 0.02 µM | 0.11 µM | 0.05 µM | CC50 at 5 h [5]: > 100 µM; inhibition (Cannabinoid receptor 1 [6]): 19%; inhibition [7]: 37%; solubility kinetic [8]: 16.6 µM (≈ 6.4 µg/mL); Papp A→B [9]: 22 ×10⁻⁶ cm/s; efflux ratio [10]: 0.5; Papp A→B (MDR1 [11]): 11 ×10⁻⁶ cm/s; efflux ratio (MDR1 [12]): 0.97; selectivity ratio at 5 h (in vitro): 900 |
| C=C(C)[C@@H]1CCC(C)=C[C@H]1c1c(O)cc(CCCCCO)cc1O | 54 µM | > 100 µM | > 100 µM | > 100 µM |  |
| CCCCCCC(C)(C)c1cc(O)c(C2CCCCC2)c(O)c1 |  |  |  |  | Ki (Cannabinoid receptor 1 [13]): 0.011 µM |
| C=C(C)[C@@H]1CCC(C)=C[C@H]1c1c(O)cc(CC(=O)N2CCOCC2)cc1O | > 100 µM | > 100 µM | > 100 µM | > 100 µM |  |
| C=C(C)[C@@H]1CCC(C)=C[C@H]1c1c(O)cc(CCN2CCOCC2)cc1O | 5 µM | 24 µM | > 100 µM | 20 µM |  |
| C=C(C)[C@@H]1CCC(C)=C[C@H]1c1c(O)cc(CCCCC)cc1O [CANNABIDIOL] | 1 µM | 3 µM | 2 µM | 4 µM | CC50 at 5 h [5]: 33 µM; solubility kinetic [8]: 17 µM (≈ 5.35 µg/mL); Papp A→B [9]: < 1.5 ×10⁻⁶ cm/s; Papp A→B (MDR1 [11]): < 2.23 ×10⁻⁶ cm/s |
| C=C(C)[C@@H]1CCC(C)=C[C@H]1c1c(O)cc(O)cc1CC1CN(C(C)=O)C1 | > 100 µM | > 100 µM | > 100 µM | > 100 µM |  |
| C=C(C)[C@@H]1CCC(C)=C[C@H]1c1c(O)cc(CCOCC)cc1O | 0.3 µM | 3 µM | 36 µM | 0.2 µM |  |
| C=C(C)[C@@H]1CCC(C)=C[C@H]1c1c(O)cc(CCCCC(=O)O)cc1O | 10 µM | 7 µM | 4 µM | 30 µM |  |
